Our source for the Activity values is ChEMBL document CHEMBL5104206, “Oleic amide derivatives as small molecule stimulators of the human proteasome's core particle” (RSC Med Chem, 2022).

Calls of active or inactive are those of the source. The rule behind the calls is not given here.

The target of data set [1] is T1, 20S proteasome (Homo sapiens) (UniProt P49721+P20618+P28074+P28062+P28065+P28072+P25786+P25787+P25788+P25789+P28066+P60900+O14818+Q8TAA3+P40306+A5LHX3+P49720+P28070+Q99436). The data set is described as follows: Stimulation of human 20S proteasome assessed as increase in proteasome activity at 25 uM and measured upto 60 mins using FRET peptide as substrate by FRET assay relative to control. Format: protein-complex assay. Particulars: filed as activator. Summed up: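 Purified 20S CP (5 nM) with 20 µM FRET peptide reporter in Tris-HCl (50 mM, pH 7.63), 2% DMSO, 25 µL. Controls were reporter alone and basal enzyme with DMSO, in triplicate. Read at 37 °C, ex 335/em 493 nm, every 2 min for 60 min. Rate taken as slope of linear portion.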

The target of data set [2] is T2, Proteasome Macropain subunit MB1 (Homo sapiens) (UniProt P28074).
T2 sequence (whole entry): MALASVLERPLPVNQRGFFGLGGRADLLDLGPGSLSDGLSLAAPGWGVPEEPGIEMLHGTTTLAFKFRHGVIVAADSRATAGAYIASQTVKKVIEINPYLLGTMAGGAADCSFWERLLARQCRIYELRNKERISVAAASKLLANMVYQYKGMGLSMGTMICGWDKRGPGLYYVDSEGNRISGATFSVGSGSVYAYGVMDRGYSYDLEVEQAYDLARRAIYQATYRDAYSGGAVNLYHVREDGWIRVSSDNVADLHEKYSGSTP
Put plainly: Stimulation of human 20S proteasome beta 5 subunit in human HEK-293T cells assessed as increase in proteasome activity at 6.25 to 25 uM preincubated for 2 hrs followed by Me4BodipyFL-Ahx3Leu3VS proteasome probe addition and measured after 1 hrs by SDS-PAGE analysis. Particulars: filed as activator, dose 6.25-25 µM. The data set is classed as cell-based. Summed up: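 Treated 2 h in fresh medium, DMSO control 0.5%, then 1 µM Me4BodipyFL-Ahx3Leu3VS probe added. Cells lysed in M-PER with protease inhibitors. 50 µg protein run on 4–15% SDS-PAGE, in-gel fluorescence scanned at 488 nm. Band densities quantified, triplicate.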

Data set [3] concerns HEK-293T. Put plainly: Cytotoxicity against human HEK-293T cells assessed as reduction in cell viability at 6.25 to 25 uM incubated for 24 hrs by CellTiter Glo viability assay. The data set is classed as toxicity, cell-based. Particulars: dose 6.25-25 µM. Summed up: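 HEK-293T seeded at 5000 cells/well, attached overnight, medium refreshed. Compound in DMSO added in triplicate, 1% final DMSO, 24 h. Plate equilibrated to room temperature 30 min before CellTiter-Glo reagent, shaken 10 min, signal stabilized 10 min. Luminescence read.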
Background: In ATP-based viability assays light output follows the ATP content of the culture.

The target in data set [4] is T1, 20S proteasome (Homo sapiens). The data set is described as follows: Activation of human 20S proteasome mediated degradation of alpha-synuclein assessed as amount of alpha-synuclein remaining at 25 uM and incubated for 2 hrs by Coomassie staining based SDS-PAGE analysis. The data set is classed as protein-complex assay. Particulars: filed as activator. Put shortly:
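Human 20S CP (5 nM final) with α-Syn monomer (400 ng) in Tris-HCl (50 mM, pH 7.6), 2% DMSO, 18 µL total, 2 h at 37 °C, triplicate. Mixed on ice before incubation. Stopped in SDS loading buffer at 95 °C 5 min. Run on 4–15% SDS-PAGE, Coomassie stained, band intensity normalized to α-Syn without 20S CP.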

Turning to `CCCCCCCC/C=C\CCCCCCCC(=O)NC1CCC1`, in data set [1], the Activity was 202%.
In the case of `CCCCCCCC/C=C\CCCCCCCC(=O)NCc1ccc(Cl)cc1`, in data set [1], the Activity turned out to be 138%.
As for `CCCCCCCC/C=C\CCCCCCCC(=O)N[C@H](C)c1ccccc1`, the Activity in data set [1] was 225%.
For the molecule `CCCCCCCC/C=C\CCCCCCCC(=O)NCc1ccc(O)cc1`, the figures for the Activity in data set [1] and in data set [3] were 361% and “Toxic”, respectively. The outcome in data set [2] and in data set [4] was Active.
Turning to `CCCCCCCC/C=C\CCCCCCCC(=O)NCc1ccc(C)cc1`, the Activity in data set [1] was determined as 167%.
Still for that read-out and setting: the same measure for `CCCCCCCC/C=C\CCCCCCCC(=O)Nc1ccc(O)cc1`: 247%.
Regarding `CCCCCCCC/C=C\CCCCCCCC(=O)Nc1ccc(C(C)=O)cc1`, the figures for the Activity in data set [1] and in data set [3] were 241% and “Non-Toxic”, respectively. Besides, the outcome in data set [2] and in data set [4] was Active.
In the case of `CCCCCCCC/C=C\CCCCCCCC(=O)N[C@@H](C)c1ccccc1`, the Activity in data set [1] was found to be 195%.
On to `CCCCCCCC/C=C\CCCCCCCC(=O)NCCC`, for which the Activity was 154% in data set [1] and “Toxic” in data set [3]. Moreover, the result in data set [2] and in data set [4] was Active.
For the molecule `CCCCCCCC/C=C\CCCCCCCC(=O)Nc1ccc(Oc2ccccc2)cc1`, the Activity in data set [1] is 145%.
Still for that read-out and setting: in the case of `CCCCCCCC/C=C\CCCCCCCC(=O)NCc1cccc(C)c1` it was 183%; in that of `CCCCCCCC/C=C\CCCCCCCC(=O)NCCCCC`, 124%.
On to `CCCCCCCC/C=C\CCCCCCCC(=O)Nc1ccccc1`, for which, in data set [1], the Activity came out at 159%.
Consider `CCCCCCCC/C=C\CCCCCCCC(=O)NCC(C)C`, for which, in data set [1], the Activity stood at 139%.
Turning to `CCCCCCCC/C=C\CCCCCCCC(=O)Nc1ccc(C(C)(C)C)cc1`, the Activity in data set [1] was determined as 68%.
Still for that read-out and setting: in the case of `CCCCCCCC/C=C\CCCCCCCC(=O)N[C@H]1CC[C@H](C)CC1` it was 118%; in that of `CCCCCCCC/C=C\CCCCCCCC(=O)NCc1ccc(C(C)(C)C)cc1`, 106%; in that of `CCCCCCCC/C=C\CCCCCCCC(=O)NC`, 132%.
Take `CCCCCCCC/C=C\CCCCCCCC(=O)NCCCC`: in data set [1], the Activity worked out at 138%.
With `CCCCCCCC/C=C\CCCCCCCC(=O)NC1CCCCCCC1`, in data set [1], the Activity is 148%.
Consider `CCCCC/C=C\C/C=C\C/C=C\C/C=C\CCCC(=O)Nc1ccc(O)cc1`, for which the results for the Activity in data set [1], in data set [2] (DDE = dose-dependent effect) and in data set [3] were 219%, “Dde” and “Toxic”, respectively. Besides, in data set [4], the result was Active.
In the case of `CCCCCCCC/C=C\CCCCCCCC(=O)NCc1ccc(OC)cc1`, in data set [1], the Activity amounted to 116%.
As to `CCCCCCCC/C=C\CCCCCCCC(=O)NCc1ccccc1C`, in data set [1], the Activity stood at 107%.
`CCCCCCCC/C=C\CCCCCCCC(=O)NC1CCCCCC1`: the Activity in data set [1] stood at 136%.
Turning to `CCCCCCCC/C=C\CCCCCCCC(=O)NC1CCCCC1`, the Activity in data set [1] was found to be 204%.
Still for that read-out and setting: in the case of `CCCCCCCC/C=C\CCCCCCCC(=O)NCc1ccc(C(F)(F)F)cc1` it was 92%; in that of `CCCCCCCC/C=C\CCCCCCCC(=O)Nc1ccc(Cl)cc1`, 144%; in that of `CCCCCCCC/C=C\CCCCCCCC(=O)NC1CCCC1`, 218%.
The same measure, in the same setting: the same measure for `CCCCCCCC/C=C\CCCCCCCC(=O)NCc1ccccc1`: 208%.
